From ChEMBL document CHEMBL1140193, “Synthesis and anti-inflammatory evaluation of methylene bridged benzofuranyl imidazo[2,1-b][1,3,4]thiadiazoles” (Eur J Med Chem, 2008)

How the values were obtained:
[1] = system: Rattus norvegicus; assay: Antiinflammatory activity in Wistar albino rat assessed as inhibition of carrageenan-induced paw oedema at 100 mg/kg, po measured 1 hr after carrageenan challenge; type: functional
Procedure, shortened: (§1)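 Albino rats, 6 per group, dosed orally at 100 mg kg^-1; ibuprofen 100 mg kg^-1 as standard. One hour after dosing, 0.1 ml of 1% carrageenan with 2% gum acacia in normal saline injected subplantar into the right hind paw. Paw volume measured by plethysmometer; % inhibition versus control calculated. One-way ANOVA with Dunnett's t test.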

[2] = system: Rattus norvegicus; assay: Toxicity in Wistar albino rat assessed as induction of sedation up to 3 g/kg, po after 8 hrs; type: organism-based; settings: in vivo, 3000 mg/kg
Procedure, shortened: (§2)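 Acute toxicity: albino rats of either sex in groups of six, oral doses from 100 up to 3000 mg kg^-1. Rats observed continuously for 8 h for changes in motor activity, ataxia, tremors, convulsions, sedation and lacrimation. Ulceration and haemorrhagic spots also inspected.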

[3] = system: Rattus norvegicus; assay: Antiinflammatory activity in Wistar albino rat assessed as inhibition of carrageenan-induced paw oedema at 100 mg/kg, po measured 2 hrs after carrageenan challenge; type: functional; procedure, shortened: as §1
[4] = system: Rattus norvegicus; assay: Antiinflammatory activity in Wistar albino rat assessed as inhibition of carrageenan-induced paw oedema at 100 mg/kg, po measured 5 hrs after carrageenan challenge; type: functional; procedure, shortened: as §1
[5] = system: Rattus norvegicus; assay: Analgesic activity in Wistar albino rat […] assessed as increase in reaction time for tail withdrawal at 100 mg/kg, po after 180 mins by tail flick method; type: functional
[6] = system: Rattus norvegicus; assay: Toxicity in Wistar albino rat assessed as induction of convulsions and tremors up to 3 g/kg, po after 8 hrs; type: organism-based; settings: in vivo, 3000 mg/kg; procedure, shortened: as §2
[7] = system: Rattus norvegicus; assay: Toxicity in Wistar albino rat assessed as effect on motor activity up to 3 g/kg, po after 8 hrs; type: organism-based; settings: in vivo, 3000 mg/kg; procedure, shortened: as §2
[8] = system: Rattus norvegicus; assay: Antiinflammatory activity in Wistar albino rat assessed as inhibition of carrageenan-induced paw oedema at 100 mg/kg, po measured 4 hrs after carrageenan challenge; type: functional; procedure, shortened: as §1
[9] = system: Rattus norvegicus; assay: Analgesic activity in Wistar albino rat […] assessed as reaction time for tail withdrawal at 100 mg/kg, po after 30 mins by tail flick method; type: functional
[10] = system: Rattus norvegicus; assay: Antiinflammatory activity in Wistar albino rat assessed as inhibition of carrageenan-induced paw oedema at 100 mg/kg, po measured 0.5 hrs after carrageenan challenge; type: functional; procedure, shortened: as §1
[11] = system: Rattus norvegicus; assay: Toxicity in Wistar albino rat assessed as mortality up to 3 g/kg, po after 24 hrs; type: organism-based; settings: in vivo, 3000 mg/kg
Procedure, shortened: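 Albino rats of either sex, six per group, dosed orally from 100 up to 3000 mg kg^-1 body weight. Animals were watched continuously for 8 h for signs of acute toxicity such as altered motor activity, ataxia, tremors, convulsions, sedation and lacrimation, and were checked for mortality over a 24 h period. Food was withheld for 12 h before dosing.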

[12] = system: Rattus norvegicus; assay: Toxicity in Wistar albino rat assessed as induction of haemorrhagic spots up to 3 g/kg, po after 8 hrs; type: organism-based; settings: in vivo, 3000 mg/kg; procedure, shortened: as §2
[13] = system: Rattus norvegicus; assay: Antiinflammatory activity in Wistar albino rat assessed as inhibition of carrageenan-induced paw oedema at 100 mg/kg, po measured 3 hrs after carrageenan challenge; type: functional; procedure, shortened: as §1
[14] = system: Rattus norvegicus; assay: Analgesic activity in Wistar albino rat […] assessed as reaction time for tail withdrawal at 100 mg/kg, po after 120 mins by tail flick method; type: functional
Procedure, shortened: (§3)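 Rat tail-flick test: latency for the rat to withdraw its tail from hot water at 55 ± 0.5 °C. Drugs given orally. Reaction time in seconds read at 60, 90, 120 and 300 min after dosing. Treated animals compared with control and with a nimesulide standard. Wistar albino rats, 150-200 g, either sex; food withdrawn 12 h before and during testing.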

[15] = system: Rattus norvegicus; assay: Analgesic activity in Wistar albino rat […] assessed as reaction time for tail withdrawal at 100 mg/kg, po after 180 mins by tail flick method; type: functional
[16] = system: Rattus norvegicus; assay: Analgesic activity in Wistar albino rat […] assessed as reaction time for tail withdrawal at 100 mg/kg, po after 60 mins by tail flick method; type: functional; procedure, shortened: as §3
[17] = system: Rattus norvegicus; assay: Analgesic activity in Wistar albino rat […] assessed as increase in reaction time for tail withdrawal at 100 mg/kg, po after 300 mins by tail flick method; type: functional; procedure, shortened: as §3
[18] = system: Rattus norvegicus; assay: Toxicity in Wistar albino rat assessed as induction of gastric ulceration up to 3 g/kg, po after 8 hrs; type: organism-based, Stomach; settings: in vivo, 3000 mg/kg; procedure, shortened: as §2
[19] = system: Rattus norvegicus; assay: Analgesic activity in Wistar albino rat […] assessed as reaction time for tail withdrawal at 100 mg/kg, po after 300 mins by tail flick method; type: functional; procedure, shortened: as §3

| Structure (SMILES) | inhibition in vivo at 100 mg/kg [1] | Activity [2] | inhibition in vivo at 100 mg/kg [3] | inhibition in vivo at 100 mg/kg [4] | Activity [5] | Activity [6] | Activity [7] | inhibition in vivo at 100 mg/kg [8] | Activity [9] | inhibition in vivo at 100 mg/kg [10] | Activity [11] | Activity [12] | inhibition in vivo at 100 mg/kg [13] | Activity [14] | Activity [15] | Activity [16] | Activity [17] | Activity [18] | Activity [19] |
| --- | --- | --- | --- | --- | --- | --- | --- | --- | --- | --- | --- | --- | --- | --- | --- | --- | --- | --- | --- |
| Cc1ccc2c(Cc3nn4c(C=O)c(-c5ccc(Cl)cc5)nc4s3)coc2c1 | 11.4% | Non-toxic | 24.3% | 48.8% | 193.21% | Non-toxic | Non-toxic | 47.2% | 3.55 s | 3.6% | Non-toxic | Non-toxic | 42.5% | 6.667 s | 7.867 s | 5.35 s | 142.89% | Non-toxic | 6.517 s |
| Cc1ccc2c(Cc3nn4cc(-c5ccc(Cl)cc5)nc4s3)coc2c1 | 13.4% | Non-toxic | 42.1% | 58.1% | 259.03% | Non-toxic | Non-toxic | 55.9% | 3.483 s | 8.38% | Non-toxic | Non-toxic | 51.7% | 8.75 s | 9.633 s | 4.033 s | 196.31% | Non-toxic | 7.95 s |
| Cc1ccc2c(Cc3nn4c(CN5CCOCC5)c(-c5ccc(Br)cc5)nc4s3)coc2c1 | 12.4% | Non-toxic | 31.7% | 52.7% | 203.76% | Non-toxic | Non-toxic | 51.2% | 3.5 s | 8.38% | Non-toxic | Non-toxic | 43.4% | 6.45 s | 8.15 s | 4.067 s | 172.08% | Non-toxic | 7.3 s |
| Cc1ccc2c(Cc3nn4c(CN5CCOCC5)c(-c5ccc([N+](=O)[O-])cc5)nc4s3)coc2c1 | 5.19% | Non-toxic | 24.3% | 51.2% | 246.62% | Non-toxic | Non-toxic | 48% | 3.6 s | 3.6% | Non-toxic | Non-toxic | 41.6% | 8.433 s | 9.3 s | 5.933 s | 199.4% | Non-toxic | 8.033 s |
| Cc1ccc2c(Cc3nn4cc(-c5ccc([N+](=O)[O-])cc5)nc4s3)coc2c1 | 13.4% | Non-toxic | 24.3% | 49.8% | 268.98% | Non-toxic | Non-toxic | 45.7% | 4.65 s | 0% | Non-toxic | Non-toxic | 40.9% | 9.567 s | 9.9 s | 7.4 s | 211.21% | Non-toxic | 8.35 s |
| Cc1ccc2c(Cc3nn4c(CN5CCOCC5)c(-c5ccc(Cl)cc5)nc4s3)coc2c1 | 15.5% | Non-toxic | 28.9% | 50.4% | 205.62% | Non-toxic | Non-toxic | 48% | 3.767 s | 4.77% | Non-toxic | Non-toxic | 43.4% | 6.767 s | 8.2 s | 5.45 s | 159.03% | Non-toxic | 6.95 s |
